This passage reports cytotoxicity results from ChEMBL document CHEMBL4513216, “Probing the Open Global Health Chemical Diversity Library for Multistage-Active Starting Points for Next-Generation Antimalarials” (ACS Infect Dis, 2020).

Structures are written as SMILES.

The nature of the data set: Toxicity liver stage against HepG2, at 10uM. In kind it is cell-based. Set-up: test concentration 10 uM, cell line HepG2-A16-CD81EGFP. The conditions noted are these: human, HepG2-A16-CD81EGFP cells; read-out: INHIBITION
The procedure, abridged:
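Uninfected HepG2-A16-CD81EGFP cells, 3 × 10^3 per well, 1536-well, plated on prespotted compound at 10 μM final, parasite-free screening media added to match infected plates; puromycin 10 μM positive, DMSO 0.5% negative; run in parallel with 48 h PbLuc assay at 37 °C, 5% CO2; viability by CellTiter-Glo luminescence, normalized to controls.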
With `Cn1nnnc1SCc1cc2c(cc1Cl)OCO2`, the cytotoxicity at 10 µM was found to be 1.14%.

For `CCc1n[nH]c(C2CN(Cc3ncc(CC)o3)CCO2)n1` (stereo not drawn), the cytotoxicity at 10 µM was -9.79%.

`c1ccc(CN2CCC(CCNc3ncnc4c3CCNCC4)C2)cc1` (stereo not drawn): the cytotoxicity at 10 µM is -0.16%.

With `O=C1Nc2ccccc2NC12CCN(c1cccc(C(F)(F)F)n1)CC2`, the cytotoxicity at 10 µM was 2.31%.

`Cc1cnc(-c2nc(NC3CC3)ncc2-c2onc(C)c2C)cn1`: the cytotoxicity at 10 µM was -27.9%.

On to `CCOCc1cc(CN2CCn3c(CO)nnc3C2)ccc1OC`, for which the cytotoxicity at 10 µM was -37.2%.

As for `c1coc(-c2nnc([C@H]3CCN(Cc4ccc5c(c4)OCO5)C3)o2)c1`, the cytotoxicity at 10 µM is -0.0837%.

Take `CC(C)c1cc(NCC(C)N2CCCC2)n2nccc2n1` (stereo not drawn): the cytotoxicity at 10 µM is -12.4%.

On to `O=c1[nH][nH]cc1-c1ccnc(NCCc2cccnc2)n1`, for which the cytotoxicity at 10 µM is -8.86%.

Turning to `CCc1nc(C2CCCN(C(=O)c3c(C)noc3C)C2)no1` (stereo not drawn), the cytotoxicity at 10 µM was -12.8%.

For `Cc1nc(CN2CCOCC2c2[nH]ncc2C)cs1` (stereo not drawn), the cytotoxicity at 10 µM turned out to be 2.15%.

On to `COc1cc(C(=O)N(Cc2cnn(C)c2)C(C)C)ccc1OC(C)C`, for which the cytotoxicity at 10 µM was -6.02%.

With `CCCc1nc(CN2CCCC2Cn2cncn2)cs1` (stereo not drawn), the cytotoxicity at 10 µM is -9.39%.

As to `CC(C)Cn1ccc2c(NC(=O)c3n[nH]c4c3CCC4)cccc21`, the cytotoxicity at 10 µM stood at 7.33%.

For the compound `COC(=O)[C@H](C)NC(=O)c1cnc(Cc2ccc(F)cc2)s1`, the cytotoxicity at 10 µM was -10.9%.

Turning to `c1ccc(CN2CC[C@@H]3[C@@H](CO[C@@H]3CNc3ncccn3)C2)nc1`, the cytotoxicity at 10 µM was -4.09%.

Take `O=C(c1cc2c(s1)CCC2)N1CCCC1c1noc(C2CC2)n1` (stereo not drawn): the cytotoxicity at 10 µM was -8.18%.

As for `CC(C)Oc1ccc(C(=O)NCc2ccnc(N3CCCC3)c2)cn1`, the cytotoxicity at 10 µM is 47.3%.

Turning to `CCOc1ccc(CCCC(=O)N2CC[C@H](NC(C)=O)C2)cc1C`, the cytotoxicity at 10 µM was -16%.

As to `CCNc1ncc(C)c(-c2cnn(C)c2)n1`, the cytotoxicity at 10 µM is -3.73%.

For `O=C(NCCNc1ccc(C(F)(F)F)cn1)c1ccoc1`, the cytotoxicity at 10 µM was -2%.

As to `CC1CCCN(c2ccccc2OCC(=O)N2CCOCC2)C1` (stereo not drawn), the cytotoxicity at 10 µM is -22.3%.

For the compound `CC(C(=O)N(Cc1ccc(F)cc1)CC(F)(F)F)S(C)(=O)=O` (stereo not drawn), the cytotoxicity at 10 µM came out at 14.7%.

As to `O=C(c1ccc2[nH]c(=O)[nH]c2c1)N1CCC(Nc2cccnn2)CC1`, the cytotoxicity at 10 µM was 0.00528%.

As to `COc1cccc(CNC(C)Cn2cccn2)c1OC` (stereo not drawn), the cytotoxicity at 10 µM is -4.84%.

In the case of `CC(C)c1n[nH]c(C(=O)NC(C)c2ccncc2)c1Br` (stereo not drawn), the cytotoxicity at 10 µM is -5.85%.

As to `COCCN1CCC(CNC(=O)c2cc(C)cc(C)c2)C1` (stereo not drawn), the cytotoxicity at 10 µM is -7.32%.

`c1ccc(CCN2CCCC(c3ccnc4nccn34)C2)cc1` (stereo not drawn): the cytotoxicity at 10 µM amounted to 4.22%.

For `CN1CCCC2(CCN(C(=O)CCn3cncn3)C2)C1=O` (stereo not drawn), the cytotoxicity at 10 µM was -11%.

Take `CC(C)c1ccnc(N[C@H]2COC[C@@H]2N2CCCC2)n1`: the cytotoxicity at 10 µM is -4.48%.

Take `O=S(=O)(C1CC1)N1CCCn2nnc(Cn3cccc3)c2C1`: the cytotoxicity at 10 µM was 9.39%.

For the compound `CC(C)c1noc(CCCC(=O)N2CCN(S(C)(=O)=O)CC2)n1`, the cytotoxicity at 10 µM was -15.7%.

Regarding `Cc1nc(CCNC(=O)NCC(c2ccco2)N(C)C)cs1` (stereo not drawn), the cytotoxicity at 10 µM came out at 7.26%.

Turning to `CC(=O)N1CCC2(CC1)[C@@H]1CN(C(=O)N(C)C)C[C@@H]1C(=O)N2C`, the cytotoxicity at 10 µM came out at 2.38%.

As to `O=C1CC(c2ccc(C(=O)O)cc2)c2ncn(-c3cccc(F)c3)c2N1` (stereo not drawn), the cytotoxicity at 10 µM was -4.74%.

Turning to `CCC(NC(=O)c1cccc(N2CCCC2=O)c1)c1ccc(OC)cc1` (stereo not drawn), the cytotoxicity at 10 µM is -62.3%.

For the compound `CNc1ncccc1C(=O)N1CCCC2(C1)C(=O)N(C)c1ccccc12` (stereo not drawn), the cytotoxicity at 10 µM is -5.27%.

On to `COc1ccc(OC)c2c(C)cc(N(C)Cc3cc(C)on3)nc12`, for which the cytotoxicity at 10 µM was 1.42%.

As for `Cc1ccc(C)c(N2CCN(CC3(O)CCNC3)CC2)c1` (stereo not drawn), the cytotoxicity at 10 µM was -5.83%.

Turning to `CN1CCN(C(=O)c2nc3c(s2)CCCN3C(=O)C2CC2)CC1`, the cytotoxicity at 10 µM worked out at 1.82%.

Turning to `CN(C)C(=O)CN1C[C@H]2CC[C@@H](C1)N(Cc1ccccc1OCCO)C2`, the cytotoxicity at 10 µM is 8.79%.

Take `CCOc1ncccc1NC(=O)C1CCS(=O)(=O)C1` (stereo not drawn): the cytotoxicity at 10 µM was -16.7%.

Consider `CCN(CC(=O)NC)C(=O)c1sc(Cc2ccccc2)nc1C`, for which the cytotoxicity at 10 µM is -6.37%.

As for `OCCC[C@@H]1CN(c2ncc(Cl)cc2Cl)CC[C@@H]1N1CCOCC1`, the cytotoxicity at 10 µM was determined as 4.24%.

Regarding `CCc1cnccc1C(=O)NC1CCN(Cc2ccccc2F)CC1`, the cytotoxicity at 10 µM was -4.35%.

As for `COc1cccc(CN2CCCCCC2c2cccc(C)c2)c1O` (stereo not drawn), the cytotoxicity at 10 µM stood at 7.6%.

Turning to `Cc1csc(CN(CC2CCCO2)C(=O)c2cccnc2C)n1` (stereo not drawn), the cytotoxicity at 10 µM came out at 0.459%.

`Cn1nc(C(=O)NC2CC(C)(C)NC(C)(C)C2)cc1NC(=O)C1CC1`: the cytotoxicity at 10 µM was 0.754%.

For the compound `COc1cc(OC)cc(-c2noc(CC(N)c3ccccc3)n2)c1` (stereo not drawn), the cytotoxicity at 10 µM turned out to be 4.47%.

For the compound `c1cc(CNCc2ccnc(N3CCOCC3)c2)c2c(c1)OCCO2`, the cytotoxicity at 10 µM was -4.66%.

Regarding `CSc1ccc(CNC(c2ccc(F)cc2)c2nccn2C)cc1` (stereo not drawn), the cytotoxicity at 10 µM was -10.8%.

Consider `N#CC1(C(=O)N2CCOC(c3ccc(F)cc3)C2)CCCC1` (stereo not drawn), for which the cytotoxicity at 10 µM was -3.3%.

As for `CN(C)C(=O)c1c[nH]nc1C1CCN(S(=O)(=O)c2cccc(Cl)c2)CC1`, the cytotoxicity at 10 µM worked out at 1.22%.

As for `Cc1ccc(NCc2ccc(C#N)cc2)c(CN(C)C)c1`, the cytotoxicity at 10 µM is -3.07%.

Consider `CCc1nccn1-c1cncc(C2CCCN2)n1` (stereo not drawn), for which the cytotoxicity at 10 µM was -6.17%.

For the compound `CS(=O)(=O)c1ccc(NCC2CCCO2)c(S(C)(=O)=O)c1` (stereo not drawn), the cytotoxicity at 10 µM was found to be 3.72%.

On to `COc1cc(Cl)cc(C(=O)N2CCC3(CC2)CNC(=O)C3)c1`, for which the cytotoxicity at 10 µM was -18.1%.

On to `CC(C)n1cnnc1CN(C)C(=O)c1cccnc1O`, for which the cytotoxicity at 10 µM was 2.1%.

As for `O=C(C1CCCO1)N1CCC2(CC1)COCCN2CC1CC1` (stereo not drawn), the cytotoxicity at 10 µM came out at 2.79%.

As to `COc1ccc2cc(CNCc3c(C)nn(C)c3N(C)C)ccc2c1`, the cytotoxicity at 10 µM was -20.4%.

Regarding `Cc1n[nH]c(C)c1C1COCCN1C(=O)c1ccc2c(c1)CCO2` (stereo not drawn), the cytotoxicity at 10 µM was -4.01%.

`CCOCC1CN(CC2CC2)Cc2nn(CC3CC3)cc21` (stereo not drawn): the cytotoxicity at 10 µM is 0.748%.

`CNS(=O)(=O)c1ccc(CN2CCN(Cc3ncccc3C)CC2)cc1`: the cytotoxicity at 10 µM worked out at 8.41%.

As to `O=C(NCc1cccc(C(F)(F)F)c1)C(c1cccnc1)N1CCCC1` (stereo not drawn), the cytotoxicity at 10 µM is 6.63%.

Take `O=C(NCCc1cccc(Cl)c1)C1CCOCC1`: the cytotoxicity at 10 µM is -8.47%.

`c1cnn(Cc2ccc(CN3CCC4(CCCNC4)C3)cc2)c1` (stereo not drawn): the cytotoxicity at 10 µM was -3.71%.

In the case of `O=C(COc1coc(CN2CCCCC2)cc1=O)Nc1cccc(Cl)c1`, the cytotoxicity at 10 µM was -1.89%.

In the case of `Cc1cc(C(=O)NCc2ccnc(OCC(F)(F)F)c2)on1`, the cytotoxicity at 10 µM was -9.63%.

For `CN1CCCC1CNC(=O)CCCOc1ccc(I)cc1` (stereo not drawn), the cytotoxicity at 10 µM was -14%.

Take `Cn1cc(CN2CC[C@H]3O[C@H](C(=O)NC4CC4)CC[C@H]32)c2ccccc21`: the cytotoxicity at 10 µM was 8.82%.

With `CCc1nc(C(=O)N2CCN(C)CC2C)nn1-c1ccccc1Cl` (stereo not drawn), the cytotoxicity at 10 µM is -2.38%.

As for `COc1ccc(C2=NOC(CC#N)C2)cc1` (stereo not drawn), the cytotoxicity at 10 µM was 1.52%.

`CCS(=O)(=O)Nc1ccc2oc(C)c(C(C)=O)c2c1`: the cytotoxicity at 10 µM worked out at 7.13%.

Turning to `CC(C)(NC(=O)c1cnc(C(C)(C)C)s1)C(N)=O`, the cytotoxicity at 10 µM was -4.04%.

In the case of `Cc1cc(NC(=O)Cn2ccc(=O)c3ccccc32)[nH]n1`, the cytotoxicity at 10 µM was -146%.

In the case of `CC(O)CN1CCC(CN(C)Cc2cc(C#N)ccc2F)CC1` (stereo not drawn), the cytotoxicity at 10 µM was 2.05%.

As to `COC(=O)CCCn1ccnc1C(C)c1ccccc1` (stereo not drawn), the cytotoxicity at 10 µM was -6.73%.

For `Cc1nc(C(=O)NC2CCN(CCOc3ccc(Br)cc3)CC2)cs1`, the cytotoxicity at 10 µM is 13%.

On to `O=C(CN1CCOCS1(=O)=O)NCc1ccccc1`, for which the cytotoxicity at 10 µM turned out to be 1.09%.

As for `CN(C)c1nc2n(c(=O)n1)CCN2C(=O)Nc1ccc(Cl)c(Cl)c1`, the cytotoxicity at 10 µM worked out at 9.76%.

For the compound `O=C(COCCOc1ccccc1)Nc1ccnn1CC1CCOC1` (stereo not drawn), the cytotoxicity at 10 µM was 1.88%.

`CSCC(=O)N[C@H]1CN(CC2CCOCC2)C[C@@H]1c1ccccc1`: the cytotoxicity at 10 µM is -3.97%.

`COc1ncccc1CNC(=O)c1cc(F)cc(Br)c1`: the cytotoxicity at 10 µM was -0.872%.

For `CC(C)CN1CC2(CCN(C(=O)C3CSC(C)(C)C(=O)N3)CC2)CC1=O` (stereo not drawn), the cytotoxicity at 10 µM was 4.79%.

For `O=C(c1ccncc1)N1CCCn2nnc(Cn3cccn3)c2C1`, the cytotoxicity at 10 µM came out at 6.01%.

On to `CCN1CCN(C2CCN(Cc3ccc(Cl)s3)CC2)C1=O`, for which the cytotoxicity at 10 µM was 13.1%.

In the case of `COc1cccc(N2CC3(CCN(c4ccc(C)nn4)C3)CC2=O)c1` (stereo not drawn), the cytotoxicity at 10 µM turned out to be 6.62%.

Take `CC(NCc1cnc(N2CCOCC2)s1)c1ccc(Cl)s1` (stereo not drawn): the cytotoxicity at 10 µM was -9.02%.

For the compound `CN1CC(c2cc(O)nc(NCc3ccccc3Cl)n2)CC1=O` (stereo not drawn), the cytotoxicity at 10 µM was -20.2%.

For `Cn1cnnc1C1CCN(c2cncc(-n3cccn3)n2)CC1`, the cytotoxicity at 10 µM is -8.37%.

Take `NS(=O)(=O)c1cc(C(=O)N2CCCC(n3ccnc3)C2)cs1` (stereo not drawn): the cytotoxicity at 10 µM is -11.3%.

In the case of `O=C1C(NCc2nnc3n2CCCC3)CCCN1c1cccc(F)c1` (stereo not drawn), the cytotoxicity at 10 µM is -9.68%.

Consider `CN(C)c1ccc(CNc2cncc(-n3cccn3)n2)cc1`, for which the cytotoxicity at 10 µM was -7.31%.

Regarding `c1ccc(-c2cc(CNCCN3CCCC3)c3nnnn3c2)cc1`, the cytotoxicity at 10 µM was -17.4%.

For the compound `c1cnn(CCNCc2ccc(N3CCCCC3)cc2)c1`, the cytotoxicity at 10 µM is -10.1%.

`CC(C)n1c(C2CCCN(CCS(C)(=O)=O)C2)nc2ccccc21` (stereo not drawn): the cytotoxicity at 10 µM is -10.4%.

On to `CCc1nc(CN2CCN(C(=O)C3(C#N)CCCCC3)CC2)cs1`, for which the cytotoxicity at 10 µM is -3.6%.

As for `c1cnc(Nc2cc(CCC3CCCNC3)ccn2)cn1` (stereo not drawn), the cytotoxicity at 10 µM is -7.58%.
